# Paper PMC2151501 (The Journal of General Physiology, 2006)
# “Also recorded” adds a separate entry of the source. No end group written: not given here.
# Tests used:
# [1] = system: Na+ channels in dissociated neurons; conditions: ref Grieco and Raman, 2004; cited from earlier work
# [2] = molecular target: T1, hNav1.5-CW inactivation-deficient mutant Na+ channels (Homo sapiens, UniProt Q14524, A410W/L409C); assay: Use-dependent block during repetitive pulses; format: cell-based; conditions: for use-dependent block of peak currents, 20 ms pulses: β4_154–167 n = 6, acetyl-KIFMK-amide n = 5
# [3] = molecular target: T2, inactivation-deficient hNav1.5-CW mutant Na+ channels (Homo sapiens, UniProt Q14524, A410W/L409C); assay: On and off rates of β4_154–167 binding at 50 mV; format: cell-based
# How it was run: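 HEK293t cells transiently co-expressing inactivation-deficient hNav1.5-CW with rat β1, whole-cell clamp at 22–24°C, holding −140 mV. Peptide was included in the pipette solution (NaF/NaCl/EGTA/HEPES, pH 7.2) at 25–250 μM. The time-dependent block at 50 mV was fitted single-exponentially. 1/τ was plotted against concentration and fitted by linear regression: slope gave kon, intercept gave koff; n = 5.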
# [4] = system: voltage-gated Na+ channels; conditions: ref Catterall, 1980; Wang and Wang, 2003; Strichartz, et al., 1987; cited from earlier work
# [5] = molecular target: hNav1.5-CW/F1760K mutant Na+ channels (Homo sapiens, UniProt Q14524, A410W/F1760K/L409C); conditions: ref Wang and Wang, cited from earlier work
# Shaker K+ channels = conditions: 50 mV, ref Murrell-Lagnado and Aldrich, 1993; cited from earlier work
# [6] = system: BTX-modified wild-type hNav1.5 Na+ channels; assay: Time-dependent block of BTX-modified wild-type Na+ currents; format: cell-based; conditions: 4 μM BTX; acetyl-KIFMK-amide 2 mM, β4_154–167 1 mM, after 2,000 pulses
# How it was run: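 Channels were modified by 4 μM BTX (final, from 0.5 mM DMSO stock) in the pipette, which also held either 2 mM acetyl-KIFMK-amide or 1 mM peptide. Cells were held at −140 mV and depolarized to 50 mV. The maintained-to-peak current ratio at 50 mV was measured. Five to six cells.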
# [7] = molecular target: T2, inactivation-deficient hNav1.5-CW mutant Na+ channels; assay: Resurgent Na+ currents near the activation threshold; format: cell-based; conditions: 2 mM in pipette, −80 to −20 mV, five cells
# How it was run: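 Whole-cell recording at room temperature (22–24°C) from transfected HEK293t cells expressing hNav1.5-CW plus rat β1, with 2 mM acetyl-peptide in the internal solution. After the test pulse, tail currents were recorded at −80 to −20 mV in 20-mV steps. Bath: 65 mM NaCl, 85 mM choline Cl, 2 mM CaCl2, 10 mM HEPES, pH 7.4. Five cells.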
# [8] = molecular target: T3, inactivation-deficient hNav1.5-L409C/A410W (hNav1.5-CW) Na+ channels (Homo sapiens, UniProt Q14524, A410W/L409C); conditions: ref Eaholtz et al., 1994; Tang et al., 1996; Wang and Wang, 2005; cited from earlier work
# [9] = molecular target: T1, hNav1.5-CW inactivation-deficient mutant Na+ channels; assay: Unblocking upon repolarization, two-pulse protocol; format: cell-based; conditions: 2 mM in pipette
# How it was run: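 Whole-cell hNav1.5-CW currents were recorded in HEK293t cells at room temperature with 2 mM peptide in the pipette. A two-pulse protocol with a 10-ms interpulse interval was used. Peak current amplitude at the second pulse was compared with that at the first.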
# [10] = system: inactivation-deficient rNav1.2 Na+ channels; conditions: ref Eaholtz et al., 1994; Tang et al., 1996; Wang and Wang, 2005; cited from earlier work
# [11] = molecular target: T3, inactivation-deficient hNav1.5-L409C/A410W (hNav1.5-CW) Na+ channels; format: cell-based; conditions: intracellular peptide, 50 mV; 25–250 μM for β4_154–167
# How it was run: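 Transiently transfected HEK293t cells (calcium phosphate; CD8 bead selection; used 1–4 d) expressing hNav1.5-L409C/A410W with rat β1. Peptide at 25–250 μM was dialysed via the pipette. Whole-cell currents were recorded at 50 mV from −140 mV holding, at 22–24°C. Decay was fitted with a single exponential. Steady-state block was taken ∼30 min after break-in.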
# [12] = 2 mM in pipette, 50 mV/20 ms at 1 Hz
substance,measurement,setting,value
β-pompilidotoxin,effect on fast inactivation gating (in words),[1],slowed the fast inactivation gating considerably
KKLITFILKKTREK [β4_154–167],"use-dependent block of peak currents, 20 ms pulses",[2]; [12],2.9 ± 1.6%
same,koff,[3]; read-out: off rate (koff) of binding,49.1 s⁻¹
same,kon,[3]; read-out: on rate (kon) of binding,1.01e+07 M⁻¹ s⁻¹
Batrachotoxin [BTX],effect of BTX on voltage-gated Na+ channels (in words),[4],eliminates the fast inactivation of voltage-gated Na^+ channels
same,sensitivity of hNav1.5-CW/F1760K to BTX (in words),[5]; 2003,BTX-resistant
"ShB peptide: the first 20 amino acids on the NH2 terminus of the Shaker channel (MAAVAGLYGLGEDRQHRKKQ; UniProt P08510 1-20, looked up, fragment)",koff,Shaker K+ channels,13.8 s⁻¹
acetyl-KIFMK-amide,block of BTX-modified open Na+ channels (in words),[6],resistant to β4_154–167 and acetyl-KIFMK-amide block; also recorded: little time-dependent block was found
same,"resurgent tail currents near activation threshold (in words), acetyl-KIFMK-amide",[7],elicited robust resurgent currents
same,additional use-dependent block on outward peak and inward tail currents,[2]; [12],~65%
same,tail current decay relative to β4_154–167,[2]; [12],four times faster
same,"use-dependent block of peak currents, 20 ms pulses",[2]; [12],62.4 ± 3.1%
same,"use-dependent block, 3 ms pulses","[2]; 2 mM in pipette, repetitive pulses, 3 ms, n = 5",28.5 ± 0.4%
same,"fitted τ of use-dependent block, 1 ms pulses","[2]; 50 mV for 1 ms at 1 Hz, n = 5",27.1 pulses
same,"use-dependent block, 1 ms pulses","[2]; 50 mV for 1 ms at 1 Hz, n = 5",15.5 ± 0.4%
same,"fitted τ of use-dependent block, 3 ms pulses","[2]; repetitive pulses, 3 ms, n = 5",14.5 pulses
same,"restoration of fast inactivation, inactivation-deficient hNav1.5 (in words)",[8],can restore fast inactivation
same,"tail current decay τ, short test pulse","[9]; short test pulse, n = 6",0.23 ± 0.02 ms
same,unblocking upon repolarization (in words),"[9]; −140 mV, two-pulse protocol, 10-ms interval, six cells",also occurred rapidly
same,effect of hNav1.5-F1760K on time-dependent block (in words),"[5]; hNav1.5-F1760K, 2005",hinders its time-dependent block
same,effect of hNav1.5-F1760K on use-dependent block (in words),"[5]; hNav1.5-F1760K, 2005",abolishes the use-dependent block
same,"restoration of fast inactivation, rNav1.2 (in words)",[10],can restore fast inactivation
same,time-dependent block of inactivation-deficient Na+ currents (in words),[11],restored the fast inactivation phenotype in hNav1.5 inactivation-deficient Na^+ channels
